High-throughput results from PubChem BioAssay.
miR122 inh: miR-122 inhibition in Huh7 cells | Huh7 miR-122 Renilla luciferase sensor, 48 h; neutral wells = 0, positive control = 100 | 0.3% of 340,000 active | activation (reporter increase), % at 12.5 µM;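 active means mean replicate activation score at least 90 and every replicate individually at or above 90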;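 further: higher luciferase means less miR-122 activity so hits act as miR-122 inhibitors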
INS-1E GSIS act: primary screen for activators of insulin secretion dependent on glucose, INS-1E cells, GLuc reporter luminescence | INS-1E GLuc reporter insulin secretion, 2-3 h | activation, % at 16.6 µM | 0.61% of 370,000 active | AID 743287;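 active means lowest replicate activation of at least 40%, so every replicate reaches that level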;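 further: 0% = median of neutral control wells and 100% = median of IBMX positive control wells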
Cneo AK release: causes C. neoformans cell lysis. 0.2% of 360,000 active. adenylate kinase release luminescence, 4 h; normalised: neutral wells 0, clomiphene wells 100. lysis activity, % at 15 µM;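 active means mean lysis activity across replicates of at least 80%, whatever share of replicates individually reach that level; inactive means mean lysis activity below 80%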
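Material: C. neoformans cells; Schedule: 4 h static compound exposure, 37 °C, read 1 h post-reagent; Measured by: adenylate kinase release luminescence; Read-out: signal increase indicating cell lysis; Controls: Clomiphene as positive lysis control.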
dFosB activator: mouse delta FosB homodimer activation. purified delta FosB, TAMRA-CDK5 oligo fluorescence polarization; percent of positive-control signal above neutral wells. activation, % at 25 µM. 0.99% of 340,000 active;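 active means mean activation above about 17%, with every replicate also reaching it, limit read from the data, passing the limit was not always enough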
Target sequence (P13346 whole entry, looked up): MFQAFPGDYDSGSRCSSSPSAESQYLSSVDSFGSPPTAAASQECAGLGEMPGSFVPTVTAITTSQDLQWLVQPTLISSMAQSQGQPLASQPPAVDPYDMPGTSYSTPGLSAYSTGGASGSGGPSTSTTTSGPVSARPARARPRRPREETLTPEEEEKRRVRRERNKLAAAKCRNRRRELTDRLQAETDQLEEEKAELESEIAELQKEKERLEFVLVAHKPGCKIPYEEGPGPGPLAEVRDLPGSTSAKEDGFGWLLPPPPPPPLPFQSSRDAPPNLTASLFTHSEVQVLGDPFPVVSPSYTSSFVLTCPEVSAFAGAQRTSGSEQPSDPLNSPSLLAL
HIV Env fusion: inhibitors of HIV Env-mediated cell fusion; AID 651610; HeLa-JRFL Env/CEM21 cell fusion, luciferase; inhibition, % at 12.3 µM; 1.1% of 360,000 active;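 active means mean replicate inhibition score of at least 50 and every replicate individually at or above 50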;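 further: 0% = plate neutral controls and 100% = maraviroc near 300 nM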
Rtt109 HAT inh: blocks Candida albicans Rtt109/Vps75 acetyltransferase activity; Q5AAJ8; purified Rtt109/Vps75, ThioGlo CoA-SH fluorescence, 4 h; inhibition, % at 34.9 µM; 0.16% of 330,000 active;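 active means inhibition of at least 50% in every replicate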
Numbers without * were called inactive; ? = inconclusive; / = no result shown; [ ] = dose if it differs, or a comment. Compounds with a hit are over-represented: about 2.4% of the library has one in this group of screens.

SMILES	miR122 inh	INS-1E GSIS act	Cneo AK release	dFosB activator	HIV Env fusion	Rtt109 HAT inh
Cc1ccc(CC2(OCCN(C)C)CCC(C(C)(C)C)CC2)cc1 (stereo not given)	/	750.2*	/	9.6	7.3	4.6
C[C@@H]1CN([C@H](C)CO)C(=O)c2cc(NC(=O)CCCCCC(=O)Nc3ccccc3N)ccc2O[C@@H]1CN(C)S(=O)(=O)c1ccccc1	/	9.5	/	/	/	/
COc1ccc(NC(=O)N[C@H]2CC[C@H](CCNC(=O)Cc3ccncc3)O[C@@H]2CO)cc1	/	11.5	0.2	/	6.5[16.7 µM]	/
CCOC(=O)Cc1csc(/N=C/c2c(O)n(-c3ccc(C)c(C)c3)c(=O)c3ccccc23)n1	/	42.2*	/	-3.3	38.1	-5.9
CCC(=O)N1CC(=O)N2[C@H](CO)[C@@H](c3ccc(C#Cc4cccc(OC)c4)cc3)[C@@H]2C1	/	3.1	/	/	/	/
O=C(NCC[C@H]1CC[C@H](NC(=O)c2cccnc2)[C@@H](CO)O1)Nc1ccc(C(F)(F)F)cc1	/	16.4	-42.9	/	31.3[16.7 µM]	/
COc1cc2c(OC(C)=O)c3c(c(-c4ccc5c(c4)OCO5)c2cc1OC)C(=O)OC3	-0.2	/	-0.5	2.4	/	1.6
CCOC(=O)/C(C#N)=C/C=C1\C=Cc2ccccc2N1CC	/	-2.8	/	-24.6	-15.2	-5.4
CC(=O)N1CCOc2ccc(S(=O)(=O)Nc3cccc(C)c3)cc21	130.2*	6.9	/	-7.6	-0.5	-10.2
Cc1ccc(S(=O)(=O)N(C)C[C@@H]2Oc3ccc(NC(=O)Nc4ccc5c(c4)OCO5)cc3C(=O)N([C@H](C)CO)C[C@@H]2C)cc1	-1.0[16.7 µM]	-19.6	-0.7	/	60.1*[16.7 µM]	/
CN(C)CCCN(C(=O)c1ccc(C(=O)c2ccccc2)cc1)c1nc2cc3c(cc2s1)OCO3	-7.0	-42.4	1.8	24.6*	8.5	?
C[C@@H]1CN([C@H](C)CO)C(=O)c2cc(NC(=O)Cc3ccccc3)ccc2O[C@@H](C)CCCCO[C@H]1CN(C)C(=O)NC1CCCCC1	-2.8[16.7 µM]	-19.7	0.3	/	9.2[16.7 µM]	/
C[C@@H]1CN([C@@H](C)CO)S(=O)(=O)c2ccc(/C=C/c3ccccc3)cc2O[C@H]1CN(C)C(=O)c1ccncc1	-3.0[16.7 µM]	-47.4	-2.5	/	7.1[16.7 µM]	/
COc1ccc(CNC(=O)c2cc(=O)c3cc(C)ccc3o2)cc1	-4.7	-2.6	-2.6	17.4*	4.4	0.2
CC[C@@H]1CC=CC[C@@H](C)Oc2ccccc2C(=O)N(C)[C@H](Cc2ccccc2)C(=O)N1 (mixture of isomers)	/	3.9	/	/	/	/
COc1ccccc1NS(=O)(=O)c1cc(NC(=O)Nc2ccccc2)ccc1N1CCCCC1	289.0*	-2.6	-1.1	1.1	/	0.6
O=C(Nc1cc(S(=O)(=O)N2CCCCC2)ccc1Cl)c1ccccc1NS(=O)(=O)c1ccc(F)cc1	/	-23.3	/	-15.8	70.9*	-1.6
Cc1ccc(NC(=O)c2ccc(Cl)c(S(=O)(=O)N3CCCCCC3)c2)nc1	1.4	-2.2	/	-16.1	61.1*	1.5
O=C(CN1N=C(C(F)(F)F)CC1(O)c1ccc([N+](=O)[O-])cc1)c1ccccc1 (stereo not given)	-0.8	/	1.8	-11.9	-167.2	9.6
CCn1c(=O)c(C(=O)NNS(=O)(=O)c2ccc(NC(=O)OC)cc2)c(O)c2ccccc21	/	22.4	1.5	-5.4	-6.8	-0.9
Cc1ccc(C(=O)NCCNC(=O)COc2ccccc2Cl)cn1	-13.7	-5.7	0.3	7.2	15.2	50.8*
Cc1sc2nc(C3CC3)nc(SCC(=O)N3CCc4ccccc4C3)c2c1C	-2.8	/	1.5	-15.8	55.1*	-0.2
CCN(CCNCC(O)COc1ccccc1C(C)C)c1cccc(C)c1 (stereo not given)	-25.0	382.6*	6.6	2.5	17.9	2.9
Cc1ccccc1OCCCCn1cnc2ccccc21	-21.3	/	-0.4	-9.4	65.2*	7.1
COc1ccccc1C#Cc1ccc([C@H]2[C@@H](C#N)N(C(=O)C3CCCC3)[C@@H]2CO)cc1	/	7.1	/	/	13.5[16.7 µM]	/
C[C@@H]1CCCCO[C@H](CN(C)C(=O)c2ccccc2)[C@@H](C)CN([C@H](C)CO)C(=O)c2cc(NC(=O)Nc3ccc4c(c3)OCO4)ccc2O1	1.5[16.7 µM]	10.0	-3.6	/	-13.5[16.7 µM]	/
C[C@H](CO)N1C[C@H](C)[C@H](CN(C)S(=O)(=O)c2ccccc2)OCCCC[C@H](C)Oc2ccc(NS(=O)(=O)c3cn(C)cn3)cc2C1=O	0.3[16.7 µM]	-0.6	-0.5	/	0.8[16.7 µM]	/
CCS(=O)(=O)N1CCCCN2[C@@H](CO)[C@H](c3ccc(C#CC(C)(C)O)cc3)[C@@H]2C1	4.3[16.7 µM]	8.9	-1.4	/	/	/
CS(=O)(=O)N(CC(=O)N/N=C/c1cccc2c1OCCO2)c1ccccc1Br	-1.0	/	/	-14.7	/	5.2
